Converted amounts (≈) assume the structure as drawn.
Columns and labels:
Raji [1] = assay: Inhibition of 12-O-tetradecanoylphorbol-13-acetate-induced EBV-early antigen activation in human Raji cells assessed as EA induction at 1000 molar ratio after 48 hrs by immunofluorescence technique relative to 12-O-tetradecanoylphorbol-13-acetate; assay type: cell-based; settings: human gammaherpesvirus 4
Outline: (§1)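 Raji cells were incubated for 48 h at 37 °C in medium with n-butyric acid (4 mM), TPA (32 pmol) and graded amounts of test compound. Smears were stained for EBV-EA by indirect immunofluorescence, and positive cells were counted among at least 500 cells. Assays were run in triplicate. Activity was expressed relative to the n-butyric acid plus TPA control, set as 100%.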

Raji [2] = assay: Inhibition of 12-O-tetradecanoylphorbol-13-acetate-induced EBV-early antigen activation in human Raji cells assessed as EA induction at 10 molar ratio after 48 hrs by immunofluorescence technique relative to 12-O-tetradecanoylphorbol-13-acetate; assay type: cell-based; design: scale not given: the % may be the effect or the level left; settings: human gammaherpesvirus 4; outline: as §1
[3] = Inhibition of 12-O-tetradecanoylphorbol-13-acetate-induced EBV-early antigen activation in human Raji cells after 48 hrs by immunofluorescence technique; assay type: cell-based, human gammaherpesvirus 4; outline: as §1
Raji [4] = assay: Inhibition of 12-O-tetradecanoylphorbol-13-acetate-induced EBV-early antigen activation in human Raji cells assessed as EA induction at 100 molar ratio after 48 hrs by immunofluorescence technique relative to 12-O-tetradecanoylphorbol-13-acetate; assay type: cell-based; design: scale not given: the % may be the effect or the level left; settings: human gammaherpesvirus 4; outline: as §1
Raji [5] = assay: Inhibition of 12-O-tetradecanoylphorbol-13-acetate-induced EBV-early antigen activation in human Raji cells assessed as EA induction at 500 molar ratio after 48 hrs by immunofluorescence technique relative to 12-O-tetradecanoylphorbol-13-acetate; assay type: cell-based; design: scale not given: the % may be the effect or the level left; settings: human gammaherpesvirus 4; outline: as §1
Pseudomonas aeruginosa = assay: Antimicrobial activity against Pseudomonas aeruginosa NBRC13275 after 24 hrs by broth dilution method; assay type: functional; settings: NBRC13275, 24 h
Outline: (§2)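 Modified NCCLS broth dilution. A 50 µL aliquot of bacterial cells (10⁶/mL in 0.85% NaCl) was added to 1 mL Mueller-Hinton broth containing compound over a 0.1–100 range.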

Escherichia coli = assay: Antimicrobial activity against Escherichia coli ATCC 11775 after 24 hrs by broth dilution method; assay type: functional; settings: ATCC 11775, 24 h; outline: as §2
Candida albicans [6] = assay: Antimicrobial activity against Candida albicans NBRC1060 after 24 hrs by broth dilution method; assay type: functional; settings: NBRC1060, 24 h
Aspergillus fumigatus [7] = assay: Antimicrobial activity against Aspergillus fumigatus NBRC4400 after 3-5 days by broth dilution method; settings: NBRC4400, 3-5 days
[8] = Cytotoxicity against human Raji cells assessed as cell viability at 1000 molar ratio after 48 hrs by trypan blue staining; assay type: cell-based; settings: read-out: Activity
Outline: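 Raji cells were exposed for 48 h at 37 °C to n-butyric acid (4 mM), TPA (32 pmol) and test compound, as in the EBV-EA induction setup. Viability of the treated cells was then measured by trypan blue staining.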

Paecilomyces variotii [9] = assay: Antimicrobial activity against Paecilomyces variotii NBRC4855 after 3-5 days by broth dilution method; settings: NBRC4855, 3-5 days
Bacillus mycoides = assay: Antimicrobial activity against Bacillus mycoides ATCC 11778 after 24 hrs by broth dilution method; assay type: functional; settings: ATCC 11778, 24 h; outline: as §2
Bacillus subtilis = assay: Antimicrobial activity against Bacillus subtilis NBRC3134 after 24 hrs by broth dilution method; assay type: functional; settings: NBRC3134, 24 h; outline: as §2
Saccharomyces cerevisiae [10] = assay: Antimicrobial activity against Saccharomyces cerevisiae NBRC10114 after 24 hrs by broth dilution method; assay type: functional; settings: NBRC10114, 24 h
Staphylococcus aureus = assay: Antimicrobial activity against Staphylococcus aureus NBRC13276 after 24 hrs by broth dilution method; assay type: functional; settings: NBRC13276, 24 h; outline: as §2
Penicillium expansum [11] = assay: Antimicrobial activity against Penicillium expansum NBRC8800 after 24 hrs by broth dilution method; assay type: functional; settings: NBRC8800, 24 h
Naganishia albida [12] = assay: Antimicrobial activity against Cryptococcus albidus NBRC0378 after 3-5 days by broth dilution method; settings: NBRC0378, 3-5 days
Salmonella enteritidis = assay: Antimicrobial activity against Salmonella enteritidis OPS10 after 24 hrs by broth dilution method; assay type: functional, Salmonella enterica subsp. enterica serovar Enteritidis; settings: Salmonella enterica, OPS10, 24 h; outline: as §2
[13] = Anticancer activity against DMBA/TPA-induced skin cancer in mouse assessed as number of papillomas per mouse at 85 nmol administered before TPA challenge measured after 20 weeks; assay type: functional
Outline: (§3)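 Mouse two-stage skin model: DMBA 390 nmol in 0.1 mL acetone applied topically by pipet. One week later, the same skin site was painted with test compound (85 nmol in acetone) or acetone alone, 60 min before TPA (1.7 nmol). Tumor response was scored as the average number of papillomas per mouse and the percentage of mice bearing papillomas.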

Saccharomyces cerevisiae [14] = assay: Antimicrobial activity against Saccharomyces cerevisiae NBRC10114 after 3-5 days by broth dilution method; settings: NBRC10114, 3-5 days
[15] = Anticancer activity against DMBA/TPA-induced skin cancer in mouse assessed as incidence of papilloma at 85 nmol administered before TPA challenge measured after 15 weeks; assay type: functional; outline: as §3
Hepatocyte = assay: Antiproliferative activity against human hepatocytes after 72 hrs by trypan blue exclusion assay; assay type: cell-based
Outline: (§4)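 Cells were kept in DMEM with 10% fetal serum and exposed to four concentrations of compound for 72 h at 37 °C in humidified 5% CO₂. They were then stained with 0.25% trypan blue for 20 min, and viable cells were counted by light microscopy. IC₅₀ was derived from separate experiments run in triplicate.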

Penicillium expansum [16] = assay: Antimicrobial activity against Penicillium expansum NBRC8800 after 3-5 days by broth dilution method; settings: NBRC8800, 3-5 days
[17] = Anticancer activity against DMBA/TPA-induced skin cancer in mouse assessed as incidence of papilloma at 85 nmol administered before TPA challenge measured after 10 weeks; assay type: functional; outline: as §3
Candida albicans [18] = assay: Antimicrobial activity against Candida albicans NBRC1060 after 3-5 days by broth dilution method; settings: NBRC1060, 3-5 days
Naganishia albida [19] = assay: Antimicrobial activity against Cryptococcus albidus NBRC0378 after 24 hrs by broth dilution method; assay type: functional; settings: NBRC0378, 24 h
[20] = Antiproliferative activity against human skin fibroblast after 72 hrs by trypan blue exclusion assay; assay type: cell-based; outline: as §4
[21] = Anticancer activity against DMBA/TPA-induced skin cancer in mouse assessed as incidence of papilloma at 85 nmol administered before TPA challenge measured after 20 weeks; assay type: functional; outline: as §3
Paecilomyces variotii [22] = assay: Antimicrobial activity against Paecilomyces variotii NBRC4855 after 24 hrs by broth dilution method; assay type: functional; settings: NBRC4855, 24 h
Aspergillus fumigatus [23] = assay: Antimicrobial activity against Aspergillus fumigatus NBRC4400 after 24 hrs by broth dilution method; assay type: functional; settings: NBRC4400, 24 h
MCF7 = assay: Antiproliferative activity against human MCF7 cells after 72 hrs by trypan blue exclusion assay; assay type: functional, cell-based; settings: MCF7, 72 h; outline: as §4
[24] = Antiproliferative activity against human SVCT-M12 cells after 72 hrs by trypan blue exclusion assay; assay type: cell-based; settings: SVCT-M12, 72 h; outline: as §4
A549 = assay: Antiproliferative activity against human A549 cells after 72 hrs by trypan blue exclusion assay; assay type: functional, cell-based; settings: A549, 72 h; outline: as §4
[25] = Antiproliferative activity against human Hs888Lu cells after 72 hrs by trypan blue exclusion assay; assay type: cell-based; outline: as §4
PC-3 = assay: Antiproliferative activity against human PC3 cells after 72 hrs by trypan blue exclusion assay; assay type: functional, cell-based; settings: PC-3, 72 h; outline: as §4

IC50 [3] [mol ratio/32 pmol TPA]	MIC (Pseudomonas aeruginosa) [µg/mL]	MIC (Escherichia coli) [µg/mL]	MIC (Aspergillus fumigatus [7]) [µg/mL]	MIC (Paecilomyces variotii [9]) [µg/mL]	MIC (Bacillus mycoides) [µg/mL]	MIC (Bacillus subtilis) [µg/mL]	MIC (Staphylococcus aureus) [µg/mL]	MIC (Salmonella enteritidis) [µg/mL]	SMILES	EA induction relative to TPA control (Raji [1]) [%]	Activity (Raji [2]) [%]	Activity (Raji [4]) [%]	Activity (Raji [5]) [%]	viability at 48 h, 1000 molar ratio [8] [%]	MIC (Naganishia albida [12]) [µg/mL]	MIC (Saccharomyces cerevisiae [14]) [µg/mL]	MIC (Penicillium expansum [16]) [µg/mL]	MIC (Candida albicans [18]) [µg/mL]	other results
201	> 100	> 100	25 (≈ 96.8 µM)	50 (≈ 194 µM)	1.56 (≈ 6.04 µM)	1.56 (≈ 6.04 µM)	6.25 (≈ 24.2 µM)	> 100	C[C@@H](O)c1cc2c(o1)C(=O)c1c(O)cccc1C2=O	4.2	76.3	52.5	20.4	60	1.56 (≈ 6.04 µM)				MIC (Candida albicans [6]): 25 µg/mL (≈ 96.8 µM); MIC (Saccharomyces cerevisiae [10]): 3.13 µg/mL (≈ 12.1 µM); MIC (Penicillium expansum [11]): 50 µg/mL (≈ 194 µM)
40.1									CC(=O)c1cc2c(o1)C(=O)c1c(O)cccc1C2=O	0	60.3	27.5	8.3	70					IC50 (MCF7): 2.61 µM; EC50 [24]: 11.7 µM; IC50 (A549): 4.31 µM; EC50 [25]: 14.6 µM; IC50 (PC-3): 3 µM
306									CC(O)c1cc2c(o1)C(=O)c1c(O)cccc1C2=O (racemic)	8.9	84.6	59	28.4	60					

Continued, compound first:

SMILES	IC50 [3] [mol ratio/32 pmol TPA]	MIC (Pseudomonas aeruginosa) [µg/mL]	MIC (Escherichia coli) [µg/mL]	MIC (Aspergillus fumigatus [7]) [µg/mL]	MIC (Paecilomyces variotii [9]) [µg/mL]	MIC (Bacillus mycoides) [µg/mL]	MIC (Bacillus subtilis) [µg/mL]	MIC (Staphylococcus aureus) [µg/mL]	MIC (Salmonella enteritidis) [µg/mL]	EA induction relative to TPA control (Raji [1]) [%]	Activity (Raji [2]) [%]	Activity (Raji [4]) [%]	Activity (Raji [5]) [%]	viability at 48 h, 1000 molar ratio [8] [%]	MIC (Naganishia albida [12]) [µg/mL]	MIC (Saccharomyces cerevisiae [14]) [µg/mL]	MIC (Penicillium expansum [16]) [µg/mL]	MIC (Candida albicans [18]) [µg/mL]	other results
COc1cc(/C=C/C(=O)CC(=O)/C=C/c2ccc(O)c(OC)c2)ccc1O [CURCUMIN]	345									8.9	95.8	74.5	40.3						
C[C@@H](O)c1cc2c(o1)C(=O)c1cccc(O)c1C2=O	38.9	> 100	> 100	12.5 (≈ 48.4 µM)	25 (≈ 96.8 µM)	0.78 (≈ 3.02 µM)	0.78 (≈ 3.02 µM)	3.13 (≈ 12.1 µM)	> 100	0	59.4	24.7	9.7	70		3.13 (≈ 12.1 µM)	25 (≈ 96.8 µM)	25 (≈ 96.8 µM)	Activity [13]: 3.9; Activity [15]: 47%; EC50 (Hepatocyte): 29.8 µM; Activity [17]: 7%; MIC (Naganishia albida [19]): 1.56 µg/mL (≈ 6.04 µM); EC50 [20]: 39.7 µM; Activity [21]: 67%
C[C@@H]1[C@H](O)[C@@H](C)/C=C/C=C/C=C/C=C/C=C/C=C/C=C/[C@H](O[C@@H]2O[C@H](C)[C@@H](O)[C@H](N)[C@@H]2O)C[C@@H]2O[C@](O)(C[C@@H](O)C[C@@H](O)[C@H](O)CC[C@@H](O)C[C@@H](O)CC(=O)O[C@H]1C)C[C@H](O)[C@H]2C(=O)O [AMPHOTERICIN B]															1.56 (≈ 1.69 µM)	0.78 (≈ 0.844 µM)	1.56 (≈ 1.69 µM)	1.56 (≈ 1.69 µM)	MIC (Paecilomyces variotii [22]): 0.78 µg/mL (≈ 0.844 µM); MIC (Aspergillus fumigatus [23]): 1.56 µg/mL (≈ 1.69 µM)

Source: ChEMBL document CHEMBL1152539, “Synthesis and evaluation of bioactive naphthoquinones from the Brazilian medicinal plant, Tabebuia avellanedae” (Bioorg Med Chem, 2009)
